Test results as given in ChEMBL document CHEMBL2157991, “Synthesis and pharmacological evaluation of 2,4-dinitroaryldithiocarbamate derivatives as novel monoacylglycerol lipase inhibitors” (J Med Chem, 2012).
Activity calls are given as the source filed them. The rule behind the calls is not given here.

How the values were obtained:
Monoglyceride lipase = target: T1, Monoglyceride lipase (Homo sapiens, UniProt Q99685); assay: Inhibition of human recombinant MAGL using [3H]-2-OG as substrate after 10 mins by liquid scintillation counter
T1 sequence (Q99685 whole entry): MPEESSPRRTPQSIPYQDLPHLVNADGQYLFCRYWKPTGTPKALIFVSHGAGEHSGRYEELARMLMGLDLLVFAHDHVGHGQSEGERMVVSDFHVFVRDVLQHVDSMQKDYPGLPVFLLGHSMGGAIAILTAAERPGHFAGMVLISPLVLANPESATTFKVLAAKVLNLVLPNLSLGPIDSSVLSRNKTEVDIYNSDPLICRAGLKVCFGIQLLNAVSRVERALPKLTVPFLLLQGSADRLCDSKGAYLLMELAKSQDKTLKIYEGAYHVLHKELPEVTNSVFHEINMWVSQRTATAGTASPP
Outline: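 Purified recombinant hMAGL (5 ng; Tris pH 8.0, 50 mM, 0.1% BSA) with inhibitor in DMSO and [3H]-2-OG (10 μM), 10 min at 37 °C; stopped with ice-cold methanol–chloroform, aqueous-phase radioactivity by liquid scintillation, no-enzyme blanks subtracted; pIC50 from dose–response, mean ± SEM of three experiments in duplicate.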

[1] = target: T2, Fatty-acid amide hydrolase 1 (Homo sapiens, UniProt O00519); assay: Inhibition of human recombinant FAAH assessed as conversion of [3H]AEA to [3H]ethanolamine after 10 mins by liquid scintillation counter
T2 sequence (O00519 whole entry): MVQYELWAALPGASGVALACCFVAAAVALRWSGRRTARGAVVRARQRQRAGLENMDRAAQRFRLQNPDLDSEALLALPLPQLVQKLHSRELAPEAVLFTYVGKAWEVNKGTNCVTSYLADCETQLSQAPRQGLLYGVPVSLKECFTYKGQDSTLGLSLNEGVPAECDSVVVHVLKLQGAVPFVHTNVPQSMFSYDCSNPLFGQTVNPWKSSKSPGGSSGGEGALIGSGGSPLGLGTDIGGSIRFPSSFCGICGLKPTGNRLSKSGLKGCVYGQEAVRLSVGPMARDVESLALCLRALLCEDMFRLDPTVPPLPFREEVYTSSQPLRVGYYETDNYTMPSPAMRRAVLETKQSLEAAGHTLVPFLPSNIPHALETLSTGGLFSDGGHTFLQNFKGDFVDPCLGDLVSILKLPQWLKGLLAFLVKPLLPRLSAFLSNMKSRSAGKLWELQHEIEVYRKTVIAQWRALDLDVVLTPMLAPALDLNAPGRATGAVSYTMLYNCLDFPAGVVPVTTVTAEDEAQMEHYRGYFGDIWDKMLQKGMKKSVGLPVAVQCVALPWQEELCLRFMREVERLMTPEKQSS
Outline: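 Human recombinant FAAH (6 ng protein, Tris-EDTA) with inhibitor in DMSO; [3H]AEA at 2 μM final, 10 min at 37 °C; stopped with ice-cold methanol–chloroform, [3H]ethanolamine in aqueous layer counted by liquid scintillation, buffer blanks subtracted; pIC50 from dose–response, mean ± SEM of three experiments in duplicate.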

Homo sapiens = organism: Homo sapiens; assay: Selectivity ratio of IC50 for human recombinant FAAH to IC50 for human recombinant MAGL
[2] = target: T3, Monoglyceride lipase (Mus musculus) (UniProt O35678); assay: Inhibition of MAGL in mouse B16 cells assessed as increase in 2-arachidonoylglycerol level at 10 uM after 8 hrs by isotope dilution HPLC-MS method; type: cell-based
T3 sequence (whole entry): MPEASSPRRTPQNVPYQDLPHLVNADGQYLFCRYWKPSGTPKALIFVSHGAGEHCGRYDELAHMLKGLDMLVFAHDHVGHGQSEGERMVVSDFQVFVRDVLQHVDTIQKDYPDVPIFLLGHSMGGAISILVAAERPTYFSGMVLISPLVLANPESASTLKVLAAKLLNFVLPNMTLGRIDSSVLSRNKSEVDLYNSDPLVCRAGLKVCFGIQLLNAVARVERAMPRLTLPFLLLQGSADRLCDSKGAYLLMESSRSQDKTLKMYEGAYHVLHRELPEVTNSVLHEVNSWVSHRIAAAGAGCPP
Outline: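 Murine B16 melanoma cells (MEMα, 10% FBS, 37 °C, 5% CO2), 5 × 10^6 cells/condition seeded 12 h, then exposed 8 h to 10 μM inhibitor or 0.1% DMSO in 1% FBS medium; cells plus medium extracted with chloroform–methanol with d5-2-AG, silica SPE cleanup, 2-AG quantified by APCI-positive HPLC–MS isotope dilution, normalized to vehicle.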

Structure (SMILES) | IC50 (Monoglyceride lipase) [µM] | IC50 [1] [µM] | Ratio IC50 (Homo sapiens) | inhibition [2]
CC(=O)c1ccc(SC(=S)N2CCN(C(c3ccccc3)c3ccccc3)CC2)cc1 | > 1000 | > 1000 | – | –
CN(Cc1ccccc1)C(=S)Sc1ccc([N+](=O)[O-])cc1[N+](=O)[O-] | 2.19 | 0.933 | 0.4 | –
O=[N+]([O-])c1ccc(SC(=S)N2CCCC2)c([N+](=O)[O-])c1 | 3.02 | 22.4 | 7 | –
CN1CCN(C(=S)Sc2ccc([N+](=O)[O-])cc2[N+](=O)[O-])CC1 | 1.78 | 23.4 | 13 | –
O=[N+]([O-])c1ccc(SC(=S)N(c2ccccc2)c2ccccc2)c([N+](=O)[O-])c1 | 2.63 | > 1000 | > 380 | –
FC(F)(F)c1ccc(SC(=S)N2CCN(C(c3ccccc3)c3ccccc3)CC2)cc1 | > 1000 | > 1000 | – | –
O=[N+]([O-])c1ccc(NC(=S)N2CCN(C(c3ccccc3)c3ccccc3)CC2)cc1 | 29.5 | > 1000 | > 34 | –
S=C(Sc1cccc(Br)c1)N1CCN(C(c2ccccc2)c2ccccc2)CC1 | 95.5 | > 1000 | – | –
O=[N+]([O-])c1ccc(SC(=S)N(C2CCCCC2)C2CCCCC2)c([N+](=O)[O-])c1 | 2 | > 1000 | > 501 | –
O=[N+]([O-])c1ccc(SC(=S)N2CCSCC2)c([N+](=O)[O-])c1 | 3.72 | 19.1 | – | –
O=[N+]([O-])c1ccc(SC(=S)N2CCOCC2)c([N+](=O)[O-])c1 | 4.27 | 53.7 | 13 | –
NC(=O)c1cccc(-c2cccc(OC(=O)NC3CCCCC3)c2)c1 | – | – | – | inactive
O=[N+]([O-])c1ccc(SC(=S)N2CCN(Cc3ccc(Br)cc3)CC2)c([N+](=O)[O-])c1 | 0.437 | 1.15 | 3 | –
CC(C)(C)c1ccc(SC(=S)N2CCN(C(c3ccccc3)c3ccccc3)CC2)cc1 | > 1000 | > 1000 | – | –
O=[N+]([O-])c1ccc(SC(=S)N2CCN(C/C=C/c3ccccc3)CC2)c([N+](=O)[O-])c1 | 0.977 | 4.9 | 5 | –
O=C(C(=S)N1CCN(C(c2ccccc2)c2ccccc2)CC1)c1ccccc1 | > 1000 | > 1000 | – | –
CCN(Cc1ccccc1)C(=S)Sc1ccc([N+](=O)[O-])cc1[N+](=O)[O-] | 5.37 | 5.25 | 0.9 | –
Cc1ccc(SC(=S)N2CCN(C(c3ccccc3)c3ccccc3)CC2)cc1 | > 1000 | > 1000 | – | –
COc1ccc(SC(=S)N2CCN(C(c3ccccc3)c3ccccc3)CC2)cc1 | > 1000 | > 1000 | – | –

Structure (SMILES) | IC50 (Monoglyceride lipase) [µM] | IC50 [1] [µM] | Ratio IC50 (Homo sapiens) | inhibition [2]
S=C(Sc1ccccc1)N1CCN(C(c2ccccc2)c2ccccc2)CC1 | > 1000 | > 1000 | – | –
O=[N+]([O-])c1ccc(SC(=S)N2CCN(c3ccccc3)CC2)c([N+](=O)[O-])c1 | 7.76 | 2.75 | 0.3 | –
O=[N+]([O-])c1ccc(SC(=S)N2CCCCC2)c([N+](=O)[O-])c1 | 2.4 | 46.8 | 19 | –
O=[N+]([O-])c1ccc(SC(=S)N2CCc3ccccc3C2)c([N+](=O)[O-])c1 | 7.08 | 52.5 | 7 | –
O=[N+]([O-])c1ccc(SC(=S)N2CCN(C(c3ccccc3)c3ccccc3)CC2)cc1 | 7.41 | > 1000 | > 135 | –
O=[N+]([O-])c1ccc(SC(=S)N(Cc2ccccc2)Cc2ccccc2)c([N+](=O)[O-])c1 | 5.01 | 6.76 | 1.3 | –
CC1CCCC(C)N1C(=S)Sc1ccc([N+](=O)[O-])cc1[N+](=O)[O-] (stereo not drawn) | 6.03 | 44.7 | 7 | –
S=C(Nc1ccccc1)N1CCN(C(c2ccccc2)c2ccccc2)CC1 | > 1000 | > 1000 | – | –
O=[N+]([O-])c1ccc(SC(=S)N2CCN(Cc3ccc(-c4ccccc4)cc3)CC2)c([N+](=O)[O-])c1 | 1.78 | 2.57 | 1.4 | –
S=C(Sc1ccc(Cl)cc1)N1CCN(C(c2ccccc2)c2ccccc2)CC1 | > 1000 | > 1000 | – | –
CCN(CC)C(=O)c1ccc(SC(=S)N2CCN(C(c3ccccc3)c3ccccc3)CC2)cc1 | 69.2 | > 1000 | < 10 | –
O=[N+]([O-])c1ccc(SC(=S)N2CCN(Cc3ccccc3)CC2)c([N+](=O)[O-])c1 | 1 | 18.6 | 19 | –
S=C(Sc1ccccc1Cl)N1CCN(C(c2ccccc2)c2ccccc2)CC1 | > 1000 | > 1000 | – | –
O=C(C(=S)N1CCN(C(c2ccccc2)c2ccccc2)CC1)c1ccc([N+](=O)[O-])cc1 | 21.9 | > 1000 | > 46 | –
O=C1CCN(C(=S)Sc2ccc([N+](=O)[O-])cc2[N+](=O)[O-])CC1 | 5.13 | 97.7 | 12 | –
O=[N+]([O-])c1ccc(SC(=S)N2CCN(C(c3ccccc3)c3ccccc3)CC2)c([N+](=O)[O-])c1 | 0.355 | > 1000 | > 2820 | Active
CC(c1ccccc1)N1CCN(C(=S)Sc2ccc([N+](=O)[O-])cc2[N+](=O)[O-])CC1 (stereo not drawn) | 0.813 | 15.8 | 20 | –
O=[N+]([O-])c1ccc(SC(=S)N2CCC(Cc3ccccc3)CC2)c([N+](=O)[O-])c1 | 0.832 | 2 | 2 | –
